ABCG2 inh: inhibitors of human ABCG2 transporter, ABCB1 counter-screen. Q9UNQ0. IgMXP3 cells, JC-1 efflux, flow cytometry. inhibition, % at 6.6 µM. 190,000 compounds, 0.1% hits;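 active means inhibition above 80%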
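Times: 10 min at 25 °C | Test system: Two drug-resistant human cell lines, ABCG2 and ABCB1 | Quantity: 3 million cells/mL final, two lines in 1:1 ratio | Signal: Flow cytometry, 530 nm JC-1 signal | Dosing: Compound at 6.6 µM | Controls: Nicardipine and DMSO wells | Reagent: JC-1 as fluorescent efflux pump substrate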
PMI activator: phosphomannose isomerase (human) activation. P34949. purified human PMI, coupled resazurin fluorescence, 20 min; hits give high values; 1 = vehicle control, 0 substrate-free wells. activation factor at 20 µM. 190,000 compounds, 0.005% hits. AID 1214;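 active means activation factor of 2 or more at 20 µM, relative to plate controls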
Cl transport mod: modulators of human KCC2 chloride dependent transport. Q9H2X9. KCC2 cells, thallium flux FluoZin-2 fluorescence. B-score of Tl+ flux slope (higher = more flux/activation; lower = inhibition) at 10 µM. 190,000 compounds, 2.2% hits;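 active means thallium flux slope and its plate-corrected score both differing from the plate sample mean at a set confidence after two filtering rounds, in either direction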;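 further: slope of fluorescence scaled to starting intensity during 10 to 20 s after thallium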
PMI act hi M6P: PMI (human) activation, high substrate. P34949. coupled PMI enzyme assay, resazurin fluorescence, 20 min; hits give high values; 1 = untreated enzyme, 0 = substrate-free blank. activation factor at 20 µM. 190,000 compounds, 0.34% hits. AID 1216;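 active means activation factor of 2 or more at 20 µM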
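Test system: human phosphomannose isomerase with PGI, G6PDH, diaphorase coupling enzymes / Doses: 20 µM compound, 1% DMSO / Times: enzyme reaction with compound 20 min at room temperature / Measured by: Diaphorase-driven resazurin-to-resorufin fluorescence, excitation 544, emission 590 nm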
ROMK mod: human ROMK K+ channel modulation, primary screen; P48048; Tet-inducible ROMK, thallium flux fluorescence; actives lie on both sides; B-score at 10 µM; 130,000 compounds, 2% hits; AID 1918;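 active means signal ratio slope over the read window, or its plate-corrected B-score, at least 3 SD from the plate mean, either direction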;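 further: B-score of the F/F0 ratio slope over 7 to 12 s after thallium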
ABCB1 inh: blocks JC-1 efflux by human ABCB1 transporter | CCRF-Adr cells, flow cytometry | inhibition, % at 6.6 µM | 190,000 compounds, 0.067% hits | P08183; in the data active means inhibition above about 40%;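 further: higher value means more JC-1 retained so stronger ABCB1 efflux block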
Target sequence (P08183 whole entry, looked up): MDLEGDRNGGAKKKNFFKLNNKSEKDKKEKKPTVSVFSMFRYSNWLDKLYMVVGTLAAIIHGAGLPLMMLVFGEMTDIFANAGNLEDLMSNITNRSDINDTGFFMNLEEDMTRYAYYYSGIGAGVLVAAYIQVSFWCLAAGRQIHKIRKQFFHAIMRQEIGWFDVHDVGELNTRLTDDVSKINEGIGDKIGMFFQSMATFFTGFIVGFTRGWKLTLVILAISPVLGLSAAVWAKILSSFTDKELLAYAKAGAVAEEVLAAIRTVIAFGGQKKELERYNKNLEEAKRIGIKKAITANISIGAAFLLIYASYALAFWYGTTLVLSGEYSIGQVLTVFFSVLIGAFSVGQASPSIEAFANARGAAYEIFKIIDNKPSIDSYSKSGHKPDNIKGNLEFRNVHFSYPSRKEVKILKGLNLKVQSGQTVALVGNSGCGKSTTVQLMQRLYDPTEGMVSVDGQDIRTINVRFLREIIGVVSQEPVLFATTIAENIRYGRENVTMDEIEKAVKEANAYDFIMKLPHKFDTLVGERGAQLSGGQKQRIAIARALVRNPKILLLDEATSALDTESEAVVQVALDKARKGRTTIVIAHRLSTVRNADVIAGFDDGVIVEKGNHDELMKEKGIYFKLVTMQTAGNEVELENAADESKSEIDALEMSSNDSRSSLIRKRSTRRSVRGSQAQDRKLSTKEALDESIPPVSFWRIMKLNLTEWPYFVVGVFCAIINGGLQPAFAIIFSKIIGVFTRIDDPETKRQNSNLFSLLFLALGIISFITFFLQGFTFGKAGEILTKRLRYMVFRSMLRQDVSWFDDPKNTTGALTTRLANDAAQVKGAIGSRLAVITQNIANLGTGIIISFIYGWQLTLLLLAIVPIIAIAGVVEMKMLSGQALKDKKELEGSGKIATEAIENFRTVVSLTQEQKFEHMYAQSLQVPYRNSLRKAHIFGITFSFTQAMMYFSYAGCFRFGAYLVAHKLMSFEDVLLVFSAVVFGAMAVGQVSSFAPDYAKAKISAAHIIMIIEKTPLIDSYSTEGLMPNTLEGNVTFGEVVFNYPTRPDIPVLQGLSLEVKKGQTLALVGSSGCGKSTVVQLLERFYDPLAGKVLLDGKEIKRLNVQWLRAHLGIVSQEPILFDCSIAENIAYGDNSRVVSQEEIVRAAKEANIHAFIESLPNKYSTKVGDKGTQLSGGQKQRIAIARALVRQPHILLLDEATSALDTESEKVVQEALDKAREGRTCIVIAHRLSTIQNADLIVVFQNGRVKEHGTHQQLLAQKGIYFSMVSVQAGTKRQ
KCC2 sec1: KCC2 (human) modulation, secondary assay. HEK293-KCC2, thallium flux, FluoZin2 fluorescence; hits give high values. 3,700 compounds, 15% hits. AID 1713. shares compounds with Cl transport mod. normalised thallium flux (F/F0 slope) at 10 µM;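 active means thallium flux slope above the same plate's solvent-only control mean plus 3 SD; inconclusive means the two replicate wells disagree; inactive means no significant difference from solvent-only control wells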
KCC2 bumet counter: thallium flux persisting under bumetanide in KCC2 cells, counter-screen secondary assay. AID 1714. 3,700 compounds, 49% hits. shares compounds with Cl transport mod. normalized thallium flux at 10 µM. HEK293-KCC2 + bumetanide/ouabain, thallium flux FluoZin2; hits give high values;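 active means thallium entry rate above the same plate's blocked-transporter control wells by more than 3 SD; inconclusive means the two repeat wells disagree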;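 further: raw slope of fluorescence over initial fluorescence between 10 and 20 s after thallium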
KCC2 secondary2: KCC2 (human) modulation, second secondary assay. shares compounds with Cl transport mod. HEK293-KCC2, thallium flux FluoZin2 fluorescence; actives lie on both sides; F/F0 rise rate, 10–20 s post-thallium. normalized thallium flux at 10 µM. 3,700 compounds, 23% hits. AID 1715;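 active means thallium flux slope more than 3 SD above or below the plate's solvent-only control mean, mostly below; inconclusive means the two repeat wells disagreed; inactive means no significant shift from solvent-only controls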
HEK counter1: acts in parental HEK cells, KCC2 counter-screen. 3,700 compounds, 46% hits. shares compounds with Cl transport mod. thallium flux rate (normalised fluorescence) at 10 µM. HEK293 parental cells, thallium flux FluoZin2, ouabain; baseline-ratio fluorescence slope, 10–20 s after thallium;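 active means thallium flux rate significantly above the same plate's solvent-only control wells, beyond their mean plus 3 SD; inconclusive means the two replicate wells gave conflicting results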
KCC2 retest ouab: confirmation of human KCC2 modulators with ouabain; shares compounds with Cl transport mod; HEK293-KCC2, thallium flux FluoZin2 fluorescence; bidirectional: low = inhibitor, high = activator; raw Tl+ flux slope (below DMSO = inhibition, above = activation) at 10 µM; 3,700 compounds, 48% hits; AID 1717;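 active means thallium flux slope beyond 3 SD from same-plate DMSO control mean in most replicates, usually higher, sometimes lower; inconclusive means repeat tests gave conflicting results; inactive means no significant difference from controls in most replicates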;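 further: slope of initial-normalized fluorescence between seconds 10 and 20 after thallium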
HEK counter2: acts in parental HEK cells, second KCC2 counter-screen; shares compounds with Cl transport mod; HEK293 parental, thallium flux FluoZin-2 fluorescence slope; thallium flux slope at 10 µM; 3,700 compounds, 33% hits; AID 1718;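 active means thallium flux slope above the same plate's solvent-control mean plus 3 SD in both duplicate wells; inconclusive means duplicate wells that disagreed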;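 further: run without ouabain in cells lacking the KCC2 cotransporter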
Numbers stand for hits; n = inactive; u = inconclusive; x = not tested or not shown. A selection: hits, their analogues and other compounds. The true share with any hit is near 3.3%.

SMILES	ABCG2 inh	PMI activator	Cl transport mod	PMI act hi M6P	ROMK mod	ABCB1 inh	KCC2 sec1	KCC2 bumet counter	KCC2 secondary2	HEK counter1	KCC2 retest ouab	HEK counter2
O=C(CC(c1ccccc1)c1ccco1)Nc1nccs1 (centres undefined)	n	n	n	n	n	n	x	x	x	x	x	x
COc1ccc(CNC(=S)Nc2cc(C)ccc2C)cc1	n	n	n	n	n	n	x	x	x	x	x	x
O=C(c1ccc(Cl)cc1)c1c[nH]c(C(=O)C(Cl)(Cl)Cl)c1	n	n	n	n	n	n	x	x	x	x	x	x
O=C(COc1ccc(Br)cc1)N1CCN(c2ccc([N+](=O)[O-])c(N3CCCCC3)c2)CC1	n	n	n	n	x	n	x	x	x	x	x	x
COc1ccc(/C=C/c2cc(C(F)(F)F)on2)cc1	x	x	n	x	x	x	x	x	x	x	x	x
O=C(Nc1nc(COc2ccccc2)cs1)C1CCC1	n	n	-4.34	n	n	n	n	n	u	n	0.0133	u
CC1=C(/C=C/C(C)=N\NC(=O)c2ccncc2)C(C)(C)CCC1	n	n	15	n	n	n	n	0.032	u	0.024	0.033	0.026
O=C(CSc1nnc(CCc2ccccc2)n1-c1ccc(Cl)cc1)c1ccccc1	n	n	n	n	x	n	x	x	x	x	x	x
Cc1ccsc1/C=C1\SC(N2CC(C)OC(C)C2)=NC1=O (centres undefined)	n	n	n	n	n	n	x	x	x	x	x	x
CCOC(=O)N/N=C(\CCC(=O)O)c1cccs1	x	x	7.2	x	x	x	n	n	n	n	n	n
N=C1SCC(=O)N1c1ncc(Cc2ccccc2Cl)s1	n	n	11	n	n	n	n	0.019	n	0.014	u	n
COc1ccc(NC(=O)c2cc3ccccc3o2)cc1	n	n	n	n	x	n	x	x	x	x	x	x
CC(C)[C@H](CO)N(Cc1cccc(F)c1)c1nc(Nc2cccc(Cl)c2)c2ncn(C(C)C)c2n1	x	x	n	x	x	x	x	x	x	x	x	x
Cc1[nH][nH]c(=O)c1C(c1ccc(-c2ccc(F)cc2)o1)c1c(C)[nH][nH]c1=O	n	n	-5.17	n	n	n	n	n	0.0251	n	n	n
Cn1cc(Cl)c(C(=O)NC(=S)Nc2sc3c(c2C#N)CCCCC3)n1	n	n	10.7	n	n	x	n	0.0207	u	0.019	0.0333	0.0209
Cc1sc(NC(=S)NC(=O)C2CCCCC2)c(C(N)=O)c1C	n	n	n	n	x	n	x	x	x	x	x	x
Cc1ccc(-c2ccc(SCC(=O)Nc3nonc3C)nn2)cc1	n	n	-5.7	n	x	n	n	n	0.023	0.0058	0.013	n
CCN(CC)c1ccc(S(=O)(=O)N2CCOCC2)cc1NC(=O)CNCc1ccccc1	x	x	-5.64	x	x	x	n	n	n	n	u	n
Cc1[nH]n(-c2ccc(Cl)cc2)c(=O)c1C(=O)c1ccccc1	n	n	8.12	n	n	n	n	0.0203	n	0.0163	0.0267	0.0187
CCOC(=O)/C(=N\Nc1ccc(Br)cc1)N1CC(C)OC(C)C1 (centres undefined)	x	x	n	x	x	x	x	x	x	x	x	x

From PubChem BioAssay
